ChEMBL document CHEMBL1131185, “Syntheses of new isodethiaazacephems as potent antibacterial agents” (1998)
≈ marks a conversion by molar mass, not a printed value.

Legend:
Escherichia coli = assay: In Vitro minimal inhibitory concentration against Escherichia coli (ATCC 39188); assay type: functional
In short: (§1)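 Serial broth dilution in heart infusion broth. Inoculum was a 10^-4 dilution of an overnight culture. Seeded antibiotic-containing tubes were incubated 37 °C for 20 h. […] Values are the average of triplicate determinations.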

Klebsiella pneumoniae = assay: In Vitro minimal inhibitory concentration against Klebsiella pneumoniae (NCTC 418); assay type: functional; in short: as §1
Pseudomonas aeruginosa = assay: In Vitro minimal inhibitory concentration against Pseudomonas aeruginosa (1101-75); assay type: functional; in short: as §1
Staphylococcus aureus = assay: In Vitro minimal inhibitory concentration against Staphylococcus aureus (FDA 209P); assay type: functional; in short: as §1
Salmonella typhi = assay: In Vitro minimal inhibitory concentration against Salmonella typhi (O-901); assay type: functional, Salmonella enterica subsp. enterica serovar Typhi; conditions: Salmonella enterica
In short: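 Serial broth dilution MIC. Inoculum: overnight culture diluted 10^-4 in heart infusion broth. Seeded antibiotic-containing broth tubes incubated 20 h at 37 °C. MIC is the lowest concentration preventing visible growth. Concentrations tested up to 128 μg/mL. Values are the average of triplicate determinations.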

SMILES | MIC (Escherichia coli) [mg/L] | MIC (Klebsiella pneumoniae) [mg/L] | MIC (Pseudomonas aeruginosa) [mg/L] | MIC (Staphylococcus aureus) [mg/L] | MIC (Salmonella typhi) [mg/L]
CC1=C(C(=O)O)N2C(=O)[C@@H](NC(=O)Cc3ccccc3)[C@H]2SC1 | 13.1 (≈ 39.5 µM) | 2.98 (≈ 8.97 µM) | 100 (≈ 301 µM) | 0.64 (≈ 1.93 µM) | 24.5 (≈ 73.7 µM)
CS(=O)(=O)C1(C(=O)O)C(=O)NC[C@@H]2[C@H](NC(=O)Cc3ccccc3)C(=O)N21 (stereo not given in full) | 97.2 (≈ 246 µM) | 51 (≈ 129 µM) | 120 (≈ 303 µM) | 48.5 (≈ 123 µM) | 65.3 (≈ 165 µM)
O=C(Cc1ccccc1)N[C@@H]1C(=O)N2C(C(=O)O)=C(OS(=O)(=O)C(F)(F)F)NC[C@H]12 (racemic) | 0.09 (≈ 0.2 µM) | 0.24 (≈ 0.534 µM) | 1.15 (≈ 2.56 µM) | 0.01 (≈ 0.0223 µM) | 0.68 (≈ 1.51 µM)
O=C(Cc1ccccc1)N[C@@H]1C(=O)N2C(C(=O)O)=C(O)NC[C@H]12 (racemic) | 94.7 (≈ 298 µM) | > 128 | > 128 | 29.5 (≈ 93 µM) | > 128
CS(=O)(=O)C1=C(O)NC[C@@H]2[C@H](NC(=O)Cc3ccccc3)C(=O)N12 (racemic) | > 128 | > 128 | > 128 | > 128 | > 128
CS(=O)(=O)OC1=C(C(=O)OCc2ccccc2)N2C(=O)[C@@H](NC(=O)Cc3ccccc3)[C@H]2CN1 (racemic) | > 128 | > 128 | > 128 | > 128 | > 128
O=C(Cc1ccccc1)N[C@@H]1C(=O)N2C(C(=O)OCc3ccccc3)=C(OS(=O)(=O)C(F)(F)F)NC[C@H]12 (racemic) | > 128 | > 128 | > 128 | > 128 | > 128
CS(=O)(=O)OC1=C(C(=O)O)N2C(=O)[C@@H](NC(=O)Cc3ccccc3)[C@H]2CN1 (racemic) | 0.95 (≈ 2.4 µM) | 0.68 (≈ 1.72 µM) | 4.38 (≈ 11.1 µM) | 0.07 (≈ 0.177 µM) | 1.2 (≈ 3.03 µM)
CO/N=C(\C(=O)N[C@@H]1C(=O)N2C(C(=O)O)=C(COC(C)=O)CS[C@H]12)c1csc(N)n1 [CEFOTAXIME] | 0.25 (≈ 0.549 µM) | 10.2 (≈ 22.5 µM) | 62.4 (≈ 137 µM) | 0.08 (≈ 0.176 µM) | 20.3 (≈ 44.6 µM)
CC1(C)S[C@@H]2[C@H](NC(=O)Cc3ccccc3)C(=O)N2[C@H]1C(=O)O [PENICILLIN G] | 2.3 (≈ 6.88 µM) | > 128 | > 128 | 0.4 (≈ 1.2 µM) | > 128
